According to ChEMBL document CHEMBL3297699, “Synthesis of novel fluoro analogues of MKC442 as microbicides” (J Med Chem, 2014):

Experiments:
[1] = system: Human immunodeficiency virus 1; assay: Antiviral activity against HIV1 infected in human MT4 cells assessed as lowest compound concentration required to irreversibly knock out vial multiplication treated by chronic treatment measured after 40 days by MTT assay; format: functional
How it was run: (§1)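 HIV-1-infected MT-4 cells at high MOI (5−10 CCID50/cell) in 40-day assays. Compound is given continuously (chronic), for only the first 4 h after infection, or for 4 h immediately before infection. Cells are resuspended at 10^5 cells/mL every 4 days. The value is the lowest concentration that irreversibly knocks out HIV-1 multiplication, as the mean of three independent determinations.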

[2] = system: Human immunodeficiency virus 1; assay: Antiviral activity against efavirenz-resistant HIV1 harboring RT 100I, 103R, 179D, 225H mutant infected in human MT4 cells assessed as inhibition of virus-induced cytopathogenicity after 4 days by MTT assay; format: functional, organism-based; details: Human immunodeficiency virus 1, MT4
How it was run: (§2)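 MT-4 cells grown at 37 °C, 5% CO2 in RPMI-1640 with 10% FCS, penicillin and streptomycin. Compounds taken up in DMSO at […] (stock), then diluted in medium. 1 × 10^4 cells per well with serial compound dilutions, then HIV-1 inoculum sized to give complete cytopathogenicity by day 4. Viability read by MTT. […] Mean of three independent determinations.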

[3] = system: Human immunodeficiency virus 1; assay: Antiviral activity against HIV1 MP582 infected in human dendritic cells assessed as inhibition of p24 production; details: Human immunodeficiency virus 1, MP582, dendritic cells
[4] = system: Human immunodeficiency virus 1; assay: Antiviral activity against TMC125-resistant HIV1 harboring RT 109M, 138K, 190E mutant infected in human MT4 cells assessed as inhibition of virus-induced cytopathogenicity after 4 days by MTT assay; format: functional, organism-based; details: Human immunodeficiency virus 1, MT4, 96 h; how it was run: as §2
[5] = system: Human immunodeficiency virus 1; assay: Antiviral activity against NRTI-resistant HIV1 MP1315 infected in human dendritic cells assessed as inhibition of p24 in supernatants; details: Human immunodeficiency virus 1, MP1315, dendritic cells
[6] = system: Human immunodeficiency virus 1; assay: Antiviral activity against MC1220-resistant HIV1 harboring RT 100I, 179D, 181C mutant infected in human MT4 cells assessed as inhibition of virus-induced cytopathogenicity after 4 days by MTT assay; format: functional, organism-based; details: Human immunodeficiency virus 1, MT4, 96 h; how it was run: as §2
[7] = system: Human immunodeficiency virus 1; assay: Antiviral activity against HIV1 CRF02 infected in human dendritic cells assessed as inhibition of p24 in supernatants; details: Human immunodeficiency virus 1, CRF02, dendritic cells
[8] = system: Human immunodeficiency virus 1; assay: Ratio of EC50 for zidovudine-resistant HIV1 harboring RT 67N, 70R, 215F, 219Q mutant to EC50 for wild type HIV1 3B; format: functional
[9] = system: Human immunodeficiency virus 1; assay: Antiviral activity against zidovudine-resistant HIV1 harboring RT 67N, 70R, 215F, 219Q mutant infected in human MT4 cells assessed as inhibition of virus-induced cytopathogenicity after 4 days by MTT assay; format: functional, organism-based; details: Human immunodeficiency virus 1, MT4, 96 h; how it was run: as §2
[10] = system: Human immunodeficiency virus 1; assay: Antiviral activity against […] HIV1 harboring Y181C mutant infected in human MT4 cells assessed as inhibition of virus-induced cytopathogenicity after 4 days by MTT assay; format: functional, organism-based; details: Human immunodeficiency virus 1, MT4, 96 h; how it was run: as §2
[11] = system: Human immunodeficiency virus 1; assay: Antiviral activity against TMC120-resistant HIV1 harboring RT 100I, 138G mutant infected in human MT4 cells assessed as inhibition of virus-induced cytopathogenicity after 4 days by MTT assay; format: functional, organism-based; details: Human immunodeficiency virus 1, MT4, 96 h; how it was run: as §2
[12] = system: Human immunodeficiency virus 1; assay: Antiviral activity against saquinavir-resistant HIV1 infected in human MT4 cells assessed as inhibition of virus-induced cytopathogenicity after 4 days by MTT assay; format: functional, organism-based; details: Human immunodeficiency virus 1, MT4, 96 h; how it was run: as §2
[13] = Cytotoxicity against human MT4 cells after 40 days by MTT assay; format: cell-based
How it was run: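 Mock-infected MT-4 cells at 1 × 10^5 cells/mL, 37 °C, with various compound concentrations for 40 days. One-tenth of the culture is moved every 3−4 days into fresh drug-containing medium at low density to keep growth exponential. Viability is read by MTT at each passage. The value is the maximum concentration still allowing exponential proliferation, as the mean of three determinations.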

[14] = system: Human immunodeficiency virus 1; assay: Antiviral activity against HIV1 MP634 infected in human dendritic cells assessed as inhibition of p24 in supernatants; details: Human immunodeficiency virus 1, MP634, dendritic cells
[15] = system: Human immunodeficiency virus 1; assay: Ratio of EC50 for MDR-resistant HIV1 harboring 41L, 74V, 106A, 215Y mutant to EC50 for wild type HIV1 3B; format: functional
[16] = system: Human immunodeficiency virus 1; assay: Antiviral activity against HIV1 MP1308 infected in human dendritic cells assessed as inhibition of p24; details: Human immunodeficiency virus 1, MP1308, dendritic cells
[17] = system: Human immunodeficiency virus 1; assay: Antiviral activity against HIV1 infected in human MT4 cells assessed as lowest compound concentration required to irreversibly knock out vial multiplication treated 4 hrs after infection measured after 40 days by MTT assay; format: functional; how it was run: as §1
[18] = system: Human immunodeficiency virus 1; assay: Ratio of EC50 for saquinavir-resistant HIV1 to EC50 for wild type HIV1 3B; format: functional
[19] = system: Human immunodeficiency virus 1; assay: Ratio of EC50 for efavirenz-resistant HIV1 harboring RT 100I, 103R, 179D, 225H mutant to EC50 for wild type HIV1 3B; format: functional
[20] = system: Human immunodeficiency virus 1; assay: Ratio of MC1220 EC50 to compound EC50 for HIV1 MP634 infected in human cells
[21] = system: Human immunodeficiency virus 1; assay: Antiviral activity against […] HIV1 harboring 103N, 181C mutant infected in human MT4 cells assessed as inhibition of virus-induced cytopathogenicity after 4 days by MTT assay; format: functional, organism-based; details: Human immunodeficiency virus 1, MT4, 96 h; how it was run: as §2
[22] = system: Human immunodeficiency virus 1; assay: Antiviral activity against HIV1 CRF01 infected in human dendritic cells assessed as inhibition of p24 in supernatants; details: Human immunodeficiency virus 1, CRF01, dendritic cells
[23] = system: Human immunodeficiency virus 1; assay: Antiviral activity against MDR-resistant HIV1 harboring 41L, 74V, 106A, 215Y mutant infected in human MT4 cells assessed as inhibition of virus-induced cytopathogenicity after 4 days by MTT assay; format: functional, organism-based; details: Human immunodeficiency virus 1, MT4, 96 h; how it was run: as §2
[24] = system: Human immunodeficiency virus 1; assay: Antiviral activity against 6-[(3,5-Dimethylphenyl)fluoromethyl]-5-ethyl-1-{[[4-(3-hydroxyprop-1-ynyl)benzyl]oxy]methyl}pyrimidine-2,4(1H,3H)-dione-resistant HIV1 harboring RT 106I, 181C mutant infected in human MT4 cells assessed as inhibition of virus-induced cytopathogenicity after 4 days by MTT assay; format: functional, organism-based; details: Human immunodeficiency virus 1, MT4; how it was run: as §2
[25] = Cytotoxicity against human MT4 cells after 96 hrs by MTT assay; format: cell-based
How it was run: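 Serial compound dilutions (from DMSO stocks at […]) are added, then cells are held 96 h at 37 °C in humidified 5% CO2. Viability is read by MTT. The value is the concentration reducing proliferation by 50%, as the mean of three independent determinations, run in parallel with the antiviral assays.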

[26] = system: Human immunodeficiency virus 1; assay: Antiviral activity against HIV1 MP411 infected in human dendritic cells assessed as inhibition of p24 in supernatants; details: Human immunodeficiency virus 1, MP411, dendritic cells
[27] = system: Human immunodeficiency virus 1; assay: Antiviral activity against wild type HIV1 3B infected in human MT4 cells assessed as inhibition of virus-induced cytopathogenicity after 4 days by MTT assay; format: functional, organism-based; details: Human immunodeficiency virus 1, 3B, MT4, 96 h; how it was run: as §2
[28] = system: Human immunodeficiency virus 1; assay: Antiviral activity against HIV1 W5269 infected in human dendritic cells assessed as inhibition of p24 production; details: Human immunodeficiency virus 1, W5269, dendritic cells
[29] = system: Human immunodeficiency virus 1; assay: Antiviral activity against HIV1 MP1033 infected in human dendritic cells assessed as inhibition of p24; details: Human immunodeficiency virus 1, MP1033, dendritic cells
[30] = system: Human immunodeficiency virus 1; assay: Antiviral activity against HIV1 infected in human MT4 cells assessed as lowest compound concentration required to irreversibly knock out vial multiplication treated 4 hrs before infection measured after 40 days by MTT assay; format: functional; how it was run: as §1

CCc1c(C(F)c2cc(C)cc(C)c2)n(COCc2ccc(C#CCO)cc2)c(=O)[nH]c1=O (stereo not given)
Activity [1]: 0.5 µM | EC50 [2]: 0.1 µM | EC99 [3]: 0.01 µM | EC50 [4]: 0.9 µM | EC99 [5]: 0.0001 µM | EC50 [6]: 0.04 µM | EC99 [7]: 0.1 µM | Ratio EC50 [8]: 1.7 | EC50 [9]: 0.01 µM | EC50 [10]: 0.04 µM | EC50 [11]: 0.01 µM | EC50 [12]: 0.02 µM | MNTC at 960 h [13]: 10 µM | EC99 [14]: 0.01 µM | Ratio EC50 [15]: 3.3 | EC99 [16]: 0.01 µM | Activity [17]: >20 µM | Ratio EC50 [18]: 3.3 | Ratio EC50 [19]: >10 | Ratio EC50 [20]: 10 | EC50 [21]: 0.3 µM | EC99 [22]: 0.01 µM | EC50 [23]: 0.02 µM | EC50 [24]: 2 µM | CC50 at 96 h [25]: 37 µM | EC99 [26]: 0.01 µM | EC50 [27]: 0.006 µM | EC99 [28]: 0.01 µM | EC99 [29]: 0.01 µM | Activity [30]: >20 µM
